# Reference: ChEMBL document CHEMBL2146438, “Radiolabeled cyclosaligenyl monophosphates of 5-iodo-2'-deoxyuridine, 5-iodo-3'-fluoro-2',3'-dideoxyuridine, and 3'-fluorothymidine for molecular radiotherapy of cancer: synthesis and biological evaluation” (J Med Chem, 2012)
# What was measured:
# [1] = Cellular uptake in human LS 174T cells at 13.6 +/- 0.4 kBq/mL after 3 hrs by gamma counting; assay type: ADME, cell-based; conditions: ls174t
# Method in brief: (§1)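 Time-course uptake of resolved 125I-labelled diastereomers in LS 174T (colorectal) or OVCAR-3 (ovarian) cells at the stated radioactive concentration; cell-associated radioactivity counted at each time point; mean and std dev, n = 3 per time.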
# OVCAR-3 [2] = assay: Cellular uptake in human OVCAR3 cells at 16.7 +/- 1.2 kBq/mL after 3 hrs by gamma counting; assay type: ADME, cell-based; conditions: ovcar-3, 3 h; method in brief: as §1
# [3] = Cellular uptake in human U87MG cell cytoplasm incubated for 1 hr followed by compound wash out measured after 24 hrs by gamma counting; assay type: ADME, cell-based; conditions: u-87mg atcc
# Method in brief: (§2)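 U-87 MG cells treated 1 h with 125I-labelled diastereomers, fractionated either immediately or after 24 h in fresh nonradioactive medium; 125I counted in cytoplasm, soluble nuclear fraction and DNA.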
# [4] = Half life of the compound in phosphate buffer at pH 7.3; assay type: physicochemical
# [5] = Chemical stability of the compound in phosphate buffer at pH 7.3; assay type: physicochemical
# [6] = Cellular uptake in human U87MG DNA incubated for 1 hr followed by compound wash out measured after 24 hrs by gamma counting; assay type: ADME, cell-based; conditions: u-87mg atcc; method in brief: as §2
# [7] = Cellular uptake in human U87MG cell nucleus incubated for 1 hr followed by compound wash out measured after 24 hrs by gamma counting; assay type: ADME, cell-based; conditions: u-87mg atcc; method in brief: as §2
# [8] = Cellular uptake in human LS 174T cells at 17.5 +/- 0.3 kBq/mL after 3 hrs by gamma counting; assay type: ADME, cell-based; conditions: ls174t; method in brief: as §1
# [9] = Cellular uptake in human OVCAR3 cell nucleus assessed as per 10^3 cells after 24 hrs by gamma counting; assay type: ADME, cell-based; conditions: ovcar-3, 24 h, 24 h
# Method in brief: (§3)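 OVCAR-3 cells incubated 1 h with 55.5 (0.04) kBq/mL 125I-labelled agent (diastereomer mixtures or resolved slow isomers); fractionated either immediately or after 24 h further growth in fresh nonradioactive medium; 125I in cytoplasm and nucleus counted as cpm/10^3 cells with std dev.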
# [10] = Cellular uptake in human OVCAR3 cell cytoplasm assessed as per 10^3 cells after 24 hrs by gamma counting; assay type: ADME, cell-based; conditions: ovcar-3, 24 h, 24 h; method in brief: as §3
# [11] = Cellular uptake in human OVCAR3 cell nucleus assessed as per 10^3 cells after 1 hr by gamma counting; assay type: ADME, cell-based; conditions: ovcar-3, 1 h, 1 h; method in brief: as §3
# [12] = Cellular uptake in human OVCAR3 cell cytoplasm assessed as per 10^3 cells after 1 hr by gamma counting; assay type: ADME, cell-based; conditions: ovcar-3, 1 h, 1 h; method in brief: as §3
# OVCAR-3 [13] = assay: Cellular uptake in human OVCAR3 cells at 35.1 +/- 0.3 kBq/mL after 3 hrs by gamma counting; assay type: ADME, cell-based; conditions: ovcar-3, 3 h; method in brief: as §1
# OVCAR-3 [14] = assay: Cellular uptake in human OVCAR3 cells at 35.1 +/- 0.3 kBq/mL after 6 hrs by gamma counting; assay type: ADME, cell-based; conditions: ovcar-3, 6 h
# Method in brief: (§4)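 Time-course uptake in LS 174T or OVCAR-3 cells at 35.1±0.3 kBq/mL, continued to 6 h; cell-associated 125I counted; mean and std dev, n = 3 per time.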
# [15] = Cellular uptake in human LS 174T cells by gamma counting; assay type: ADME, cell-based; conditions: ls174t
# [16] = Cellular uptake in human LS 174T cells at 35.1 +/- 0.3 kBq/mL after 6 hrs by gamma counting; assay type: ADME, cell-based; conditions: ls174t; method in brief: as §4
# [17] = Cellular uptake in human LS 174T cells at 35.1 +/- 0.3 kBq/mL after 3 hrs by gamma counting; assay type: ADME, cell-based; conditions: ls174t; method in brief: as §1
# [18] = Cytotoxicity against human LS 174T cells assessed as colony formation at 114.5 kBq/mL incubated for 4 hrs measured after 21 days by clonogenic assay; assay type: functional, LS174T
# Method in brief: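 LS 174T cells exposed 4 h to 114.5 kBq/mL 125I agent, cultured 24 h in nonradioactive medium, then harvested and plated; colonies counted after 21 days; surviving fraction = treated colonies / untreated control colonies.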
# [19] = Cellular uptake in human LS 174T cells at 46.9 +/- 1.1 kBq/mL up to 90 mins by gamma counting; assay type: ADME, cell-based; conditions: ls174t, 1.5 h; method in brief: as §1
# OVCAR-3 [20] = assay: Cellular uptake in human OVCAR3 cells at 46.9 +/- 1.1 kBq/mL up to 90 mins by gamma counting; assay type: ADME, cell-based; conditions: ovcar-3, 1.5 h; method in brief: as §1
# OVCAR-3 [21] = assay: Cellular uptake in human OVCAR3 cells after 3 hrs by gamma counting; assay type: ADME, cell-based; conditions: ovcar-3, 3 h
# Method in brief: (§5)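 Concentration-dependent uptake: LS 174T or OVCAR-3 cells exposed to increasing concentrations of 125I-labelled diastereomers for 3 h; 131IUdR added to the medium as internal standard of proliferation; saturable uptake fitted to give Bmax as molecules/cell.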
# [22] = Cellular uptake in human LS 174T cells after 3 hrs by gamma counting; assay type: ADME, cell-based; conditions: ls174t; method in brief: as §5
# OVCAR-3 [23] = assay: Cellular uptake in human OVCAR3 cells at 46.9 +/- 1.1 kBq/mL after 90 mins by gamma counting; assay type: ADME, cell-based; conditions: ovcar-3, 1.5 h; method in brief: as §1
# [24] = Cellular uptake in human LS 174T cells at 46.9 +/- 1.1 kBq/mL after 90 mins by gamma counting; assay type: ADME, cell-based; conditions: ls174t, 1.5 h; method in brief: as §1
# [25] = Cellular uptake in human U87MG cells by gamma counting; assay type: ADME, cell-based; conditions: u-87mg atcc
# Cholinesterase = Cholinesterase (Homo sapiens, UniProt P06276); assay: Inhibition of human BChE after 24 hrs by microplate reader method
# Cholinesterase, sequence (P06276 whole entry): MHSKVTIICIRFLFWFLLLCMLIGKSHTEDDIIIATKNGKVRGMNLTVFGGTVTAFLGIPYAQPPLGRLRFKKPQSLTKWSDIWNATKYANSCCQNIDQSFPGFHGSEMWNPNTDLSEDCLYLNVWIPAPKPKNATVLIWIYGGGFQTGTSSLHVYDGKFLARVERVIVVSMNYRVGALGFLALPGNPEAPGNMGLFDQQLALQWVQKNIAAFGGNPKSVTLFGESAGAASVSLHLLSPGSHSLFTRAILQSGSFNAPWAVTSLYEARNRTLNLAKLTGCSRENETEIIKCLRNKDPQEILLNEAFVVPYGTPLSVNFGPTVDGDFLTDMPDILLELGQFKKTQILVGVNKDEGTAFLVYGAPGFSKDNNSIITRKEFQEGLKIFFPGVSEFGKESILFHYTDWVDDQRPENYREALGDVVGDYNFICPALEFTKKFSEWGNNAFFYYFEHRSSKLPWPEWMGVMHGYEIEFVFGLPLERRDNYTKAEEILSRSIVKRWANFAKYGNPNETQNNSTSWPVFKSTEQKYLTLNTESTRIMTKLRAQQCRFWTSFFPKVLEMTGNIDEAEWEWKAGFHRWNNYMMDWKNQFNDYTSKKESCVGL
compound,measurement,setting,value
CC(C)(C)c1cc(C(C)(C)C)c2c(c1F)COP(=O)(OC[C@H]1O[C@@H](n3cc([125I])c(=O)[nH]c3=O)C[C@@H]1O)O2 (some centres not stated),Drug uptake,[1],Active
same,Drug uptake,OVCAR-3 [2],Active
CC(C)(C)c1cc(C(C)(C)C)c2c(c1F)COP(=O)(OC[C@H]1O[C@@H](n3cc([125I])c(=O)[nH]c3=O)C[C@@H]1F)O2 (stereo in doubt; form 1),Drug uptake,[3],Active
same,t1/2,[4],38.5 h
same,K,[5],3.01 ×10⁻⁴ /min
same,Drug uptake,[6],Active
same,Drug uptake,[7],Active
CC(C)(C)c1cc(C(C)(C)C)c2c(c1F)COP(=O)(OC[C@H]1O[C@@H](n3cc([125I])c(=O)[nH]c3=O)C[C@@H]1O)O2 (stereo in doubt),Drug uptake,[8],Active
same,Drug uptake,[9],91.6 cpm
same,Drug uptake,[10],2.8 cpm
same,Drug uptake,[11],7.8 cpm
same,Drug uptake,[12],87.3 cpm
Cc1cccc2c1OP(=O)(OC[C@H]1O[C@@H](n3cc([125I])c(=O)[nH]c3=O)C[C@@H]1O)OC2 (stereo in doubt; form 1),t1/2,[4],21.2 h
same,K,[5],5.44 ×10⁻⁴ /min
same,Drug uptake,OVCAR-3 [13],Active
same,Drug uptake,OVCAR-3 [14],Active
same,Drug uptake,[15],Active
same,Drug uptake,[16],Active
same,Drug uptake,[17],Active
O=c1[nH]c(=O)n([C@H]2C[C@H](O)[C@@H](COP3(=O)OCc4ccccc4O3)O2)cc1[125I] (stereo in doubt; form 1),Activity,[18],60%
same,Drug uptake,[19],Active
same,Drug uptake,OVCAR-3 [20],Active
same,Drug uptake,OVCAR-3 [21],Dose-dependent effect
same,t1/2,[4],5.1 h
same,K,[5],2.25 ×10⁻³ /min
same,Drug uptake,[22],Dose-dependent effect
same,Drug uptake,OVCAR-3 [23],Active
same,Drug uptake,[24],Active
same,Drug uptake,[25],Dose-dependent effect
CC(C)(C)c1cc(C(C)(C)C)c2c(c1F)COP(=O)(O[C@H]1C[C@H](n3cc(I)c(=O)[nH]c3=O)O[C@@H]1CO)O2 (stereo in doubt; form 2),IC50,Cholinesterase,> 3 mM
same,t1/2,[4],17.3 h
same,K,[5],6.67 ×10⁻⁴ /min
